Measured values taken from ChEMBL document CHEMBL4616716, “ONO-8430506: A Novel Autotaxin Inhibitor That Enhances the Antitumor Effect of Paclitaxel in a Breast Cancer Model” (ACS Med Chem Lett, 2020).

Tests used:
Autotaxin [1] = molecular target: T1, Autotaxin (Homo sapiens, UniProt Q13822); experiment: Inhibition of recombinant human ATX assessed as reduction in choline release using LPC(16:0) as substrate incubated for 15 hrs
Summary of the method: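 Recombinant human ATX with 16:0 LPC as substrate. Single-point inhibition was tested at 30 μM, and IC50 values were determined.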

[2] = Protein binding in human plasma measured after 4 hrs by LC-MS/MS analysis; format: ADME, cell-free; conditions: read-out: PPB (converted)
[3] = Octanol/phosphate buffer partition coefficient, LogD of compound at pH 7.4 mixed for 1 hr using benchtop-rotator followed by further incubation for 1 hr by ESI-LC-MS/MS analysis; format: physicochemical
[4] = AUC in Sprague-Dawley rat at 0.5 mg/kg, po administered as single cassette dosing by LC-MS/MS analysis; format: ADME, organism-based; conditions: in vivo
Summary of the method: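 Rat cassette dosing, 0.5 mg/kg oral; plasma AUC reported.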

[5] = Protein binding in rat plasma measured after 4 hrs by LC-MS/MS analysis; format: ADME, cell-free; conditions: read-out: PPB (converted)
Autotaxin [6] = molecular target: T1, Autotaxin; experiment: Inhibition of LysoPLD activity of ATX in human plasma assessed as reduction in choline release using LPC(16:0) as substrate incubated for 15 hrs; format: cell-free
Summary of the method: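 LysoPLD activity in human plasma with 16:0 LPC as substrate; IC50 determined.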

IC50 (Autotaxin [1]) [nM]	fraction unbound at 4 h [2]	logD at 1 h [3]	AUC [4] [ng·h/mL]	fraction unbound at 4 h [5]	IC50 (Autotaxin [6]) [nM]	Compound
830	–	–	–	–	–	O=C(O)CCCC(=O)N1CCc2c(n(Cc3ccccc3)c3ncccc23)C1
28	0.01	0.67	–	–	–	O=C(O)c1ccc(CC(=O)N2CCc3c(n(Cc4cccc(F)c4)c4ncccc34)C2)cc1
12	0.014	–	420	0.054	6.1	O=C(CC12CCC(C(=O)O)(CC1)CC2)N1CCc2c(n(Cc3ccc(F)cc3)c3ncccc23)C1
17	0.007	1.07	–	–	–	O=C(C[C@H]1CC[C@H](C(=O)O)CC1)N1CCc2c(n(Cc3cccc(F)c3)c3ncccc23)C1
240	–	–	–	–	–	O=C(O)CCCCC(=O)N1CCc2c(n(Cc3ccccc3)c3ncccc23)C1
29	0.004	1.45	–	–	–	O=C(C[C@H]1CC[C@@H](C(=O)O)CC1)N1CCc2c(n(Cc3cccc(F)c3)c3ncccc23)C1
22	0.009	–	677	0.039	25	C[C@]1(C(=O)O)CC[C@H](CC(=O)N2CCc3c(n(Cc4ccc(F)cc4F)c4ncccc34)C2)CC1
9	0.009	–	472	0.043	8.1	O=C(CC12CCC(C(=O)O)(CC1)CC2)N1CCc2c(n(Cc3ccc(F)cc3F)c3ncccc23)C1
19	0.006	1.36	–	–	16	O=C(C[C@H]1CC[C@@H](C(=O)O)CC1)N1CCc2c(n(Cc3ccc(F)cc3F)c3ncccc23)C1
